Measurements reported in ChEMBL document CHEMBL1142533, “Structure-based virtual screening and biological evaluation of Mycobacterium tuberculosis adenosine 5'-phosphosulfate reductase inhibitors” (J Med Chem, 2008).

How the values were obtained:
[1] = Binding affinity to Mycobacterium tuberculosis APS reductase
In short: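 Timed aliquots quenched in 2% charcoal/20 mM Na2SO3, radiolabeled sulfite in supernatant counted. kobs from single-exponential fit; Ki (=Kd) from kobs dependence on inhibitor concentration.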

[2] = system: Mycobacterium tuberculosis; assay: Inhibition of Mycobacterium tuberculosis APS reductase assessed as [35S]sulphite release at 100 uM
[3] = target: T1, Receptor-type tyrosine-protein phosphatase C (Homo sapiens) (UniProt P08575)
T1 sequence (whole entry): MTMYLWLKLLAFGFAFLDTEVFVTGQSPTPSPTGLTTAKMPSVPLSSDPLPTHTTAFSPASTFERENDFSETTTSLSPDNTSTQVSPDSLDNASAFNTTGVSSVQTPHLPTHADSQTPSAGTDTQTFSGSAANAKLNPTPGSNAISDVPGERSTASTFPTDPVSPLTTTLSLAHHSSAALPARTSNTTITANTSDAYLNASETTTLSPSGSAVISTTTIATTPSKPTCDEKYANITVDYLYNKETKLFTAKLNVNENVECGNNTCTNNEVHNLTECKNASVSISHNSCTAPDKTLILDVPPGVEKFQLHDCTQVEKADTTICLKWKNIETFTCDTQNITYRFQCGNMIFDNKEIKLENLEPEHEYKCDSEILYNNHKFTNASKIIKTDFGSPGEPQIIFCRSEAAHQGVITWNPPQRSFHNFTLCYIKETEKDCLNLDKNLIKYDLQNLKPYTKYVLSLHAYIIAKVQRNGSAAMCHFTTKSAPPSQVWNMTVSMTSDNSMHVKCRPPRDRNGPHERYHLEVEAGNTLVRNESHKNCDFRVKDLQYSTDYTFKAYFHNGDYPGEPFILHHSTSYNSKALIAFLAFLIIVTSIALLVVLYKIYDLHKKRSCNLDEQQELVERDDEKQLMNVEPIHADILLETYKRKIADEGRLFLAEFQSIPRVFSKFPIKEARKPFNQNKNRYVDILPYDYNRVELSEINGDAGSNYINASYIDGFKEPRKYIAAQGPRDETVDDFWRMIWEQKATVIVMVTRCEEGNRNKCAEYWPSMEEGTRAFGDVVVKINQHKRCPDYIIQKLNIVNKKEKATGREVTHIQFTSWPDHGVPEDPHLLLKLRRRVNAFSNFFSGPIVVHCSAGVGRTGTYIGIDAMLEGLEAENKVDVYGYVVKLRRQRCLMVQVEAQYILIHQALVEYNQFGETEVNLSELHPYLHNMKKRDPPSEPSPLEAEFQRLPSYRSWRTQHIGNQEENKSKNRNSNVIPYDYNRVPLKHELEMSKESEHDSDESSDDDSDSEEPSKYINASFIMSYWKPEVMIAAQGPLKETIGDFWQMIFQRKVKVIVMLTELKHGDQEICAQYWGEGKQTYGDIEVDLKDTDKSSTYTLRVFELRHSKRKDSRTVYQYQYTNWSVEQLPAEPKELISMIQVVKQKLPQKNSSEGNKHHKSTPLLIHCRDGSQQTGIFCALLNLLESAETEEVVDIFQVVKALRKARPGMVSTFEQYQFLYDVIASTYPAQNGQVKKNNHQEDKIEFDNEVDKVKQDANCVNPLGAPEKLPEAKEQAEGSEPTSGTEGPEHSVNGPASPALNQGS

In the case of `CC(=O)Nc1cc2c(cc1[N+](=O)[O-])-c1ccccc1C2=O`, the Kd [1] is reported as 31.8 µM.

Compound `O=C1c2ccccc2-c2cc([N+](=O)[O-])c([N+](=O)[O-])cc21` has a Kd [1] of 37.1 µM and an inhibition [2] of over 50%.

With `O=C1C(=O)c2cc([N+](=O)[O-])ccc2-c2ccccc21` the Kd [1] was 6.81 µM and the Kinact [3] was 4300 M⁻¹ s⁻¹.

`O=C(O)C[S+]([O-])c1ccc2c3c(cccc13)C(=O)c1ccccc1-2` (centres undefined) gave a Kd [1] of 180 µM.

Work on `O=C1c2ccccc2-c2c1cc([N+](=O)[O-])cc2[N+](=O)[O-]` yielded a Kd [1] of 48.1 µM.

`O=[N+]([O-])c1ccc(Sc2cccc[n+]2[O-])c2nonc12` gave a Kd [1] of 19.5 µM.

Compound `O=C1c2cc(F)ccc2-c2cc(F)c([N+](=O)[O-])cc21` has a Kd [1] of 44.6 µM.

For `CC(=O)[C@H]1CC[C@H]2C34C=C[C@]5(C[C@@H](O)CC[C@]5(C)C3=CC[C@]12C)[C@H](C(=O)O)[C@@H]4C(=O)O`, the Kd [1] was 127 µM.

Compound `O=C(O)CCc1nnc2c3ccccc3c3ccccc3c2n1` has a Kd [1] of 46.9 µM and an inhibition [2] of over 50%.

Work on `Nc1nc(Sc2ccc([N+](=O)[O-])c3nonc23)c2nc[nH]c2n1` yielded a Kd [1] of 15.2 µM and an inhibition [2] of over 90%.
